# Reference: ChEMBL document CHEMBL4715736, “Identification of anticancer agents based on the thieno[2,3-b]pyridine and 1H-pyrazole molecular scaffolds” (2016)
# Tested on: HOP-92
# Experiment: Growth inhibition of human HOP-92 cells assessed as cell growth at 0.01 uM incubated for 48 hrs by sulforhodamine B assay relative to control
# Type: functional
# Settings: read-out: Activity
row,Structure (SMILES),growth at 0.01 µM [%]
1,Cc1cccc(NC(=O)c2sc3nc4c(cc3c2N)C(=O)CCC4)c1,87

# Tested on: NCI-H23
# Experiment: Growth inhibition of human NCI-H23 cells assessed as cell growth at 0.01 uM incubated for 48 hrs by sulforhodamine B assay relative to control
# Type: functional
# Settings: read-out: Activity
row,Structure (SMILES),growth at 0.01 µM [%]
1,Cc1cccc(NC(=O)c2sc3nc4c(cc3c2N)C(=O)CCC4)c1,99

# Tested on: HCT-116
# Experiment: Growth inhibition of human HCT-116 cells assessed as cell growth at 0.01 uM incubated for 48 hrs by sulforhodamine B assay relative to control
# Type: functional
# Settings: read-out: Activity
row,Structure (SMILES),growth at 0.01 µM [%]
1,Cc1cccc(NC(=O)c2sc3nc4c(cc3c2N)C(=O)CCC4)c1,93

# Tested on: A498
# Experiment: Growth inhibition of human A498 cells assessed as cell growth at 0.01 uM incubated for 48 hrs by sulforhodamine B assay relative to control
# Type: functional
# Settings: read-out: Activity
# Summary of the method: (§1)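 NCI Developmental Therapeutics Program NCI60 panel. Compounds that were active in the 10 µM one-dose screen went on to dose–response testing. Growth at each concentration is expressed relative to untreated control (100%). GI50 (concentration giving 50% of maximal inhibition of proliferation) and TGI (concentration giving total growth inhibition) were derived from the curves.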
row,Structure (SMILES),growth at 0.01 µM [%]
1,Cc1cccc(NC(=O)c2sc3nc4c(cc3c2N)C(=O)CCC4)c1,68

# Tested on: OVCAR-5
# Experiment: Growth inhibition of human OVCAR-5 cells assessed as cell growth at 0.1 uM incubated for 48 hrs by sulforhodamine B assay relative to control
# Type: functional
# Settings: read-out: Activity
row,Structure (SMILES),growth at 0.1 µM [%]
1,Cc1cccc(NC(=O)c2sc3nc4c(cc3c2N)C(=O)CCC4)c1,86

# Tested on: TK-10
# Experiment: Growth inhibition of human TK-10 cells assessed as cell growth at 0.1 uM incubated for 48 hrs by sulforhodamine B assay relative to control
# Type: functional
# Settings: read-out: Activity
row,Structure (SMILES),growth at 0.1 µM [%]
1,Cc1cccc(NC(=O)c2sc3nc4c(cc3c2N)C(=O)CCC4)c1,82

# Tested on: UO-31
# Experiment: Growth inhibition of human UO-31 cells assessed as cell growth at 0.1 uM incubated for 48 hrs by sulforhodamine B assay relative to control
# Type: functional
# Settings: read-out: Activity
row,Structure (SMILES),growth at 0.1 µM [%]
1,Cc1cccc(NC(=O)c2sc3nc4c(cc3c2N)C(=O)CCC4)c1,81

# Tested on: A549
# Experiment: Growth inhibition of human A549/ATCC cells assessed as cell growth at 1 uM incubated for 48 hrs by sulforhodamine B assay relative to control
# Type: functional
# Settings: read-out: Activity
# Summary of the method: as §1
row,Structure (SMILES),growth at 1 µM [%]
1,Cc1cccc(NC(=O)c2sc3nc4c(cc3c2N)C(=O)CCC4)c1,19

# Tested on: NCI-H23
# Experiment: Growth inhibition of human NCI-H23 cells assessed as cell growth at 1 uM incubated for 48 hrs by sulforhodamine B assay relative to control
# Type: functional
# Settings: read-out: Activity
row,Structure (SMILES),growth at 1 µM [%]
1,Cc1cccc(NC(=O)c2sc3nc4c(cc3c2N)C(=O)CCC4)c1,35

# Tested on: NCI-H322M
# Experiment: Growth inhibition of human NCI-H322M cells assessed as cell growth at 1 uM incubated for 48 hrs by sulforhodamine B assay relative to control
# Type: functional
# Settings: read-out: Activity
row,Structure (SMILES),growth at 1 µM [%]
1,Cc1cccc(NC(=O)c2sc3nc4c(cc3c2N)C(=O)CCC4)c1,48

# Tested on: NCI-H460
# Experiment: Growth inhibition of human NCI-H460 cells assessed as cell growth at 1 uM incubated for 48 hrs by sulforhodamine B assay relative to control
# Type: functional
# Settings: read-out: Activity
row,Structure (SMILES),growth at 1 µM [%]
1,Cc1cccc(NC(=O)c2sc3nc4c(cc3c2N)C(=O)CCC4)c1,8

# Tested on: 786-0
# Experiment: Growth inhibition of human 786-0 cells assessed as cell growth at 1 uM incubated for 48 hrs by sulforhodamine B assay relative to control
# Type: functional
# Settings: read-out: Activity
# Summary of the method: as §1
row,Structure (SMILES),growth at 1 µM [%]
1,Cc1cccc(NC(=O)c2sc3nc4c(cc3c2N)C(=O)CCC4)c1,30

# Tested on: CAKI-1
# Experiment: Growth inhibition of human CAKI-1 cells assessed as cell growth at 1 uM incubated for 48 hrs by sulforhodamine B assay relative to control
# Type: functional
# Settings: read-out: Activity
# Summary of the method: as §1
row,Structure (SMILES),growth at 1 µM [%]
1,Cc1cccc(NC(=O)c2sc3nc4c(cc3c2N)C(=O)CCC4)c1,30

# Tested on: PC-3
# Experiment: Growth inhibition of human PC-3 cells assessed as cell growth at 1 uM incubated for 48 hrs by sulforhodamine B assay relative to control
# Type: functional
# Settings: read-out: Activity
row,Structure (SMILES),growth at 1 µM [%]
1,Cc1cccc(NC(=O)c2sc3nc4c(cc3c2N)C(=O)CCC4)c1,29

# Tested on: CCRF-CEM
# Experiment: Growth inhibition of human CCRF-CEM cells assessed as cell growth at 100 uM incubated for 48 hrs by sulforhodamine B assay relative to control
# Type: functional
# Settings: read-out: Activity
# Summary of the method: as §1
row,Structure (SMILES),growth at 100 µM [%]
1,Cc1cccc(NC(=O)c2sc3nc4c(cc3c2N)C(=O)CCC4)c1,-7

# Tested on: NCI-H23
# Experiment: Growth inhibition of human NCI-H23 cells assessed as cell growth at 100 uM incubated for 48 hrs by sulforhodamine B assay relative to control
# Type: functional
# Settings: read-out: Activity
row,Structure (SMILES),growth at 100 µM [%]
1,Cc1cccc(NC(=O)c2sc3nc4c(cc3c2N)C(=O)CCC4)c1,12

# Tested on: NCI-H322M
# Experiment: Growth inhibition of human NCI-H322M cells assessed as cell growth at 100 uM incubated for 48 hrs by sulforhodamine B assay relative to control
# Type: functional
# Settings: read-out: Activity
row,Structure (SMILES),growth at 100 µM [%]
1,Cc1cccc(NC(=O)c2sc3nc4c(cc3c2N)C(=O)CCC4)c1,-22

# Tested on: NCI-H522
# Experiment: Growth inhibition of human NCI-H522 cells assessed as cell growth at 100 uM incubated for 48 hrs by sulforhodamine B assay relative to control
# Type: functional
# Settings: read-out: Activity
row,Structure (SMILES),growth at 100 µM [%]
1,Cc1cccc(NC(=O)c2sc3nc4c(cc3c2N)C(=O)CCC4)c1,-27

# Tested on: HT-29
# Experiment: Growth inhibition of human HT-29 cells assessed as cell growth at 100 uM incubated for 48 hrs by sulforhodamine B assay relative to control
# Type: functional
# Settings: read-out: Activity
row,Structure (SMILES),growth at 100 µM [%]
1,Cc1cccc(NC(=O)c2sc3nc4c(cc3c2N)C(=O)CCC4)c1,3

# Tested on: SNB-75
# Experiment: Growth inhibition of human SNB-75 cells assessed as cell growth at 100 uM incubated for 48 hrs by sulforhodamine B assay relative to control
# Type: functional
# Settings: read-out: Activity
row,Structure (SMILES),growth at 100 µM [%]
1,Cc1cccc(NC(=O)c2sc3nc4c(cc3c2N)C(=O)CCC4)c1,1

# Tested on: UACC-257
# Experiment: Growth inhibition of human UACC-257 cells assessed as cell growth at 100 uM incubated for 48 hrs by sulforhodamine B assay relative to control
# Type: functional
# Settings: read-out: Activity
row,Structure (SMILES),growth at 100 µM [%]
1,Cc1cccc(NC(=O)c2sc3nc4c(cc3c2N)C(=O)CCC4)c1,-16

# Tested on: UACC-62
# Experiment: Growth inhibition of human UACC-62 cells assessed as cell growth at 100 uM incubated for 48 hrs by sulforhodamine B assay relative to control
# Type: functional
# Settings: read-out: Activity
row,Structure (SMILES),growth at 100 µM [%]
1,Cc1cccc(NC(=O)c2sc3nc4c(cc3c2N)C(=O)CCC4)c1,33

# Tested on: BT-549
# Experiment: Growth inhibition of human BT-549 cells assessed as cell growth at 100 uM incubated for 48 hrs by sulforhodamine B assay relative to control
# Type: functional
# Settings: read-out: Activity
row,Structure (SMILES),growth at 100 µM [%]
1,Cc1cccc(NC(=O)c2sc3nc4c(cc3c2N)C(=O)CCC4)c1,-11

# Tested on: MDA-MB-468
# Experiment: Growth inhibition of human MDA-MB-468 cells assessed as cell growth at 100 uM incubated for 48 hrs by sulforhodamine B assay relative to control
# Type: functional
# Settings: read-out: Activity
row,Structure (SMILES),growth at 100 µM [%]
1,Cc1cccc(NC(=O)c2sc3nc4c(cc3c2N)C(=O)CCC4)c1,5

# Tested on: HOP-62
# Experiment: Growth inhibition of human HOP-62 cells incubated for 48 hrs by sulforhodamine B assay
# Type: functional
# Settings: not given
# Summary of the method: (§2)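 NCI60 panel at the NCI Developmental Therapeutics Program. Only compounds active in the 10 µM screen went to dose-response testing. GI50, the concentration giving 50% of maximal inhibition of proliferation, and TGI, the concentration giving total growth inhibition, were derived from the dose-response curves.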
Structure (SMILES),GI50 [µM],LC50 [µM],TGI [µM]
Cc1cccc(NC(=O)c2sc3nc4c(cc3c2N)C(=O)CCC4)c1,0.331,> 100,≥ 100

# Tested on: NCI-H322M
# Experiment: Growth inhibition of human NCI-H322M cells incubated for 48 hrs by sulforhodamine B assay
# Type: functional
# Settings: not given
# Summary of the method: as §2
row,Structure (SMILES),TGI [µM]
1,Cc1cccc(NC(=O)c2sc3nc4c(cc3c2N)C(=O)CCC4)c1,> 100

# Same assay, conditions: read-out: LC50 (the source's name)
row,Structure (SMILES),CC50 [µM]
1,Cc1cccc(NC(=O)c2sc3nc4c(cc3c2N)C(=O)CCC4)c1,> 100

# Tested on: KM12
# Experiment: Growth inhibition of human KM12 cells incubated for 48 hrs by sulforhodamine B assay
# Type: functional
# Settings: not given
# Summary of the method: as §2
Structure (SMILES),GI50 [µM],LC50 [µM],TGI [µM]
Cc1cccc(NC(=O)c2sc3nc4c(cc3c2N)C(=O)CCC4)c1,0.21,> 100,> 100

# Tested on: SF-295
# Experiment: Growth inhibition of human SF-295 cells incubated for 48 hrs by sulforhodamine B assay
# Type: functional
# Settings: not given
# Summary of the method: (§3)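 NCI DTP 60-line human tumour panel. Dose-response curves were run only for ligands active in the initial 10 µM screen. GI50 (concentration giving 50% of maximal inhibition of proliferation) and TGI (concentration giving total growth inhibition) were derived from these curves.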
Structure (SMILES),GI50 [µM],LC50 (concentration killing 50% of cells) [µM],TGI [µM]
Cc1cccc(NC(=O)c2sc3nc4c(cc3c2N)C(=O)CCC4)c1,0.175,> 100,≥ 100

# Tested on: LOX IMVI
# Experiment: Growth inhibition of human LOX IMVI cells incubated for 48 hrs by sulforhodamine B assay
# Type: functional
# Settings: not given
# Summary of the method: as §2
Structure (SMILES),GI50 [µM],LC50 [µM],TGI [µM]
Cc1cccc(NC(=O)c2sc3nc4c(cc3c2N)C(=O)CCC4)c1,0.0118,> 100,≥ 100

# Tested on: UACC-257
# Experiment: Growth inhibition of human UACC-257 cells incubated for 48 hrs by sulforhodamine B assay
# Type: functional
# Settings: not given
# Summary of the method: as §3
Structure (SMILES),GI50 [µM],LC50 (concentration killing 50% of cells) [µM],TGI [µM]
Cc1cccc(NC(=O)c2sc3nc4c(cc3c2N)C(=O)CCC4)c1,≥ 0.148,> 100,> 100

# Tested on: SN12C
# Experiment: Growth inhibition of human SN12C cells incubated for 48 hrs by sulforhodamine B assay
# Type: functional
# Settings: not given
# Summary of the method: as §3
Structure (SMILES),GI50 [µM],TGI [µM]
Cc1cccc(NC(=O)c2sc3nc4c(cc3c2N)C(=O)CCC4)c1,0.695,≥ 100

# Same assay, conditions: read-out: LC50 (the source's name)
row,Structure (SMILES),CC50 [µM]
1,Cc1cccc(NC(=O)c2sc3nc4c(cc3c2N)C(=O)CCC4)c1,> 100

# Tested on: MDA-MB-231
# Experiment: Growth inhibition of human MDA-MB-231 cells incubated for 48 hrs by sulforhodamine B assay
# Type: functional
# Settings: not given
# Summary of the method: as §2
Structure (SMILES),GI50 [µM],TGI [µM]
Cc1cccc(NC(=O)c2sc3nc4c(cc3c2N)C(=O)CCC4)c1,0.559,≥ 100

# Same assay, conditions: read-out: LC50 (the source's name)
row,Structure (SMILES),CC50 [µM]
1,Cc1cccc(NC(=O)c2sc3nc4c(cc3c2N)C(=O)CCC4)c1,> 100

# Tested on: Hs-578T
# Experiment: Growth inhibition of human Hs-578T cells incubated for 48 hrs by sulforhodamine B assay
# Type: functional
# Settings: not given
# Summary of the method: as §2
Structure (SMILES),GI50 [µM],TGI [µM]
Cc1cccc(NC(=O)c2sc3nc4c(cc3c2N)C(=O)CCC4)c1,0.256,40.9

# Same assay, conditions: read-out: LC50 (the source's name)
row,Structure (SMILES),CC50 [µM]
1,Cc1cccc(NC(=O)c2sc3nc4c(cc3c2N)C(=O)CCC4)c1,> 100
